From BindingDB's records for doi:10.1016/j.ejmech.2019.111879 (University of Bonn, 2020)

Experiments:
Adenosine receptor A3 [1] = molecular target: T1, Adenosine receptor A3 (Rattus norvegicus, UniProt P28647); experiment: Antagonist activity at rat A3AR expressed in CHO cells assessed as reduction in NECA-induced inhibition of forskolin-stimulated cAMP accumulation incubated for 2 hrs by fluorescence based assay
T1 sequence (P28647 whole entry): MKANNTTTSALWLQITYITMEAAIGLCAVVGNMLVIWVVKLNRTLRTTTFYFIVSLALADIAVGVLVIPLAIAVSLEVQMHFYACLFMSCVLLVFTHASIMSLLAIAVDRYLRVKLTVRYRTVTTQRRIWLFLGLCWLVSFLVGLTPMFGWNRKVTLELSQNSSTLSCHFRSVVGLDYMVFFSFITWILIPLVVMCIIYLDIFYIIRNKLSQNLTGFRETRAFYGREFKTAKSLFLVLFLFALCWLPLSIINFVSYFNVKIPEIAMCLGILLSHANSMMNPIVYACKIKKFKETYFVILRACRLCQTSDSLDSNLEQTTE
Procedure, shortened: (§1)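 CHO cells stably expressing rat A3 AR, seeded at 150,000-200,000 cells/well. Cells washed, then held 2 h at 37 °C in HBSS with 20 mM HEPES (pH 7.3) and 2 U/ml adenosine deaminase. Forskolin (10 μM) plus NECA concentration series added at 36.5 °C, with or without test compound. Stopped by hot lysis solution (90 °C, 4 mM Na2EDTA, Triton X-100). Data normalized to forskolin (100%) and buffer (0%). KB calculated, n=3.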

Adenosine receptor A3 [2] = molecular target: T1, Adenosine receptor A3; experiment: Antagonist activity at rat A3AR expressed in CHO cells assessed as reduction in NECA-induced inhibition of forskolin-stimulated cAMP accumulation at 3 uM incubated for 2 hrs by fluorescence based assay; procedure, shortened: as §1
Adenosine receptor A3 [3] = molecular target: T1, Adenosine receptor A3; experiment: Antagonist activity at rat A3AR expressed in CHO cells assessed as reduction in NECA-induced inhibition of forskolin-stimulated cAMP accumulation at 10 uM incubated for 2 hrs by fluorescence based assay; procedure, shortened: as §1
Adenosine receptor A1 = molecular target: T2, Adenosine receptor A1 (Rattus norvegicus, UniProt P25099); experiment: Displacement of [3H]DPCPX from rat brain cortical membrane A1AR assessed as GTP shift
T2 sequence (P25099 whole entry): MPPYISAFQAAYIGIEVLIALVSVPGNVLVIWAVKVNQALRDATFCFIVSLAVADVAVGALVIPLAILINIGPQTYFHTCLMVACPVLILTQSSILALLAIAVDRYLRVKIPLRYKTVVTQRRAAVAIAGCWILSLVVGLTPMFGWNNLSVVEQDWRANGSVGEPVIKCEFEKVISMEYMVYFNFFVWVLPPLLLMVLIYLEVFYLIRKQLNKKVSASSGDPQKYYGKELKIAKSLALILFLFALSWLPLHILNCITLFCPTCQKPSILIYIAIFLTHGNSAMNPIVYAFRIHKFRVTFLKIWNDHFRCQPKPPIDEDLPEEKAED

SMILES	EC50 (Adenosine receptor A3 [1]) [µM]	EC50 (Adenosine receptor A3 [2]) [µM]	EC50 (Adenosine receptor A3 [3]) [µM]	GTP shift (Adenosine receptor A1)
COc1ccc(C(=O)Nc2nc(-c3ccccc3)c(C(=O)c3ccc(C)cc3)s2)cc1	–	–	–	1
O=C(Nc1nc(-c2ccccc2)c(C(=O)c2ccc(F)cc2F)s1)c1ccccc1	–	–	–	0.9

Next, values leading:

EC50 (Adenosine receptor A3 [1]) [µM]	EC50 (Adenosine receptor A3 [2]) [µM]	EC50 (Adenosine receptor A3 [3]) [µM]	GTP shift (Adenosine receptor A1)	SMILES
0.0053	0.057	1.72	–	O=C(Nc1nc(-c2ccccc2)c(-c2nc3ccccc3c(=O)n2-c2ccc(Cl)cc2)s1)c1ccco1
–	–	–	1.3	Cc1ccc(C(=O)c2sc(NC(=O)c3ccco3)nc2-c2ccccc2)cc1
–	–	–	1	O=C(Nc1nc(-c2ccccc2)c(C(=O)c2ccc(Cl)cc2)s1)c1ccccc1
